Test results from paper PMC7193547 (Environmental Science & Technology, 2018).
Like-named read-outs stand apart in the source and are kept apart here.

Columns and labels:
[1] = format: physicochemical; details: not told
[2] = test system: active glyphosate transporter; details: cited from earlier work
Ochrobactrum sp. FrEM = test: Biodegradation of glyphosate by Ochrobactrum sp. FrEM; format: cell-based; details: after 4.5 days, OD600 ≈ 0.8, 30 °C, pH 7
single bacterial cell = test system: single bacterial cell
Procedure, shortened: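 Calculated rather than measured: the liposome-derived Papp was scaled to a single cell using an estimated cell surface area of ≈3 μm² and membrane thickness δ (one 4 nm membrane for Gram-positive, two 4 nm membranes for Gram-negative), giving a concentration-gradient-dependent influx.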

## O=C(O)CNCP(=O)(O)O [glyphosate, N-(phopshomethyl)glycine]
[1]; pH 4.1
  Papp at 20 mM: 420 ×10⁻⁶ cm/s
[1]; pH 7
  Papp at 20 mM: 37 ×10⁻⁶ cm/s
[2]
  uptake rate of active glyphosate transporter (dnout/dt)cell-transport: −1.8 × 10^–21 mol·s^–1·cell^–1
[2]; read-out: affinity constant KM for glyphosate uptake
  Km: 125 µM
Ochrobactrum sp. FrEM
  maximum glyphosate degradation rate (dn/dt)deg-cell: −1.7 × 10^–21 mol·s^–1·cell^–1
Single bacterial cell; glyphosate concentration of 1 μM
  calculated maximum membrane permeation rate (dnout/dt)cell-perm-max: −6.5 × 10^–22 mol·s^–1·cell^–1
Single bacterial cell; pH 7, 0.12 mM glyphosate, compared with Ochrobactrum sp. FrEM
  calculated maximum membrane permeation rate (dnout/dt)cell-perm-max: −7.5 × 10^–20 mol·s^–1·cell^–1
Single bacterial cell; pH 7, 3 mM glyphosate, [Sin] = 0, compared with Achromobacter sp. MPS 12A
  calculated maximum membrane permeation rate (dnout/dt)cell-perm-max: −1.9 × 10^–18 mol·s^–1·cell^–1
Single bacterial cell; pH 7, 3 mM, versus degradation rate of Achromobacter sp. MPS 12A
  maximum permeation rate higher than degradation rate: 2 orders of magnitude
